# Source: PubChem BioAssay (several laboratories)
# Rows were chosen to be rich in hits. Some 8.8% of all compounds tested hit in one or more screens of this group.
# M1 antagonist – antagonists of rat M1 muscarinic receptor; Muscarinic acetylcholine receptor M1 (Rattus norvegicus), P08482; CHO-M1 cells, Fluo-4 calcium, ACh EC80 antagonist mode; stronger effect = lower value; B-score at 10 µM; 64,000 compounds, 3.4% hits;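 active = calcium fluorescence response, raw or row-and-column corrected B-score, differing from the plate sample mean either way at a set confidence level, mostly lower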
# S1P1 ag pot – S1P1 agonists and agonism potentiators, primary screen, cell-based, primary and confirmation screens, CRE-bla reporter; S1P1 CRE-bla cells, forskolin, beta-lactamase FRET, potentiator mode; S1P1 agonist co-added at EC20, 2 nM; 100% = saturating reference agonist, 0% = basal; activation, % at 9.5 µM; 56,000 compounds, 0.57% hits;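 active = activation above a cutoff set at the mean activation of all tested compounds plus 3 SD, cut at about 54% in these data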;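 note: forskolin at 4 µM as EC80 and the EC20 agonist is SEW2871; 100% = SEW2871 at its EC100 plus forskolin at EC80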
# RORA act – activators of orphan receptor RORA, primary screen, cell-based, luminescence. Nuclear receptor ROR-alpha (Homo sapiens), P35398. 65,000 compounds, 1.5% hits. activation, % at 10 µM. CHO-K1 Gal4-RORA LBD luciferase reporter; percent increase over mock-subtracted basal signal;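 active = activation above the mean of all tested compounds plus 3 SD, cut at about 49% in these data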;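 note: 0% = DMSO-treated RORA cells and 100% = added signal equal to DMSO minus mock-transfected cells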
# SF-1 act – activators of human SF-1, primary screen, cell-based, CHO-K1, Gal4-SF-1 LBD, luciferase luminescence; CHO-K1 Gal4-SF-1 LBD luciferase reporter; % increase over DMSO SF-1-specific signal; activation, % at 10 µM; 65,000 compounds, 1.9% hits;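 active = activation above the mean activation of all tested compounds plus 3 SD, cut at about 50% in these data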
#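 Assay system – CHO-K1 cells with Gal4–hSF-1 LBD chimera plus Gal4-driven luciferase · Quantity – 4,000 cells per well · Times – compound added 1 h post-seeding, 20 h exposure at 37 °C, 5% CO2 · Measured by – luciferase light emission · Benchmarks – DMSO and mock-transfected background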
# S1P3 agonist – human S1P3 receptor agonists, primary screen, cell-based, primary and confirmation, NFAT-BLA reporter; Sphingosine 1-phosphate receptor 3 (Homo sapiens), Q99500; S1P3 NFAT-BLA reporter cells, agonism, FRET ratio; relative to 1 µM S1P, basal subtracted; activation, % at 4.5 µM; 60,000 compounds, 0.1% hits; AID 373, 2006;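 active = activation above the screen-wide mean plus 3 SD, cut at about 4.5% in these data, passing the limit was not always enough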
#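 material = human S1P3 NFAT-BLA reporter CHO cells | schedule = 4 h compound at 37 °C, 2 h substrate at RT | measured by = fluorescent BLA substrate, ex 405 nm, em 460/535 nm ratio | controls = 1 µM S1P reference | replication = primary once, confirmation triplicate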
# M1 agonist – M1 muscarinic receptor agonists, primary screen, CHO-M1 cells, Fluo-4 calcium, agonist mode; Muscarinic acetylcholine receptor M1; Fluo-4 calcium fluorescence; stronger effect = higher value; B-score at 10 µM; 64,000 compounds, 3% hits; AID 626, 2007;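 active = fluorescence rise, raw or as B-score row- and column-corrected plate score, outside the 99.7% band of its plate's samples, either direction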
# M1 ag confirm – rat M1 muscarinic receptor agonists, confirmation, CHO-M1 cells, Fluo-4 calcium, duplicate retest. shares compounds with M1 agonist. 1,700 compounds, 19% hits. Fluo-4 calcium fluorescence, agonist mode; actives lie on both sides. fluorescence change (max-min) at 10 µM;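 active = fluorescence change differs from the solvent-only DMSO control mean at a set confidence level in both duplicate runs; inconclusive = differs from solvent-only control mean in just one of two runs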;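 note: an EC20 dose of acetylcholine follows compound addition during the same imaging run; raw fluorescence intensity difference in instrument units with no normalization to controls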
# M4 ag counter – agonist activity at rat M4 receptor, confirmation, counter-screen for M1 allosteric modulator project, cell-based, agonist mode; shares compounds with M1 agonist; CHO M4/Gqi5 cells, Fluo-4 calcium fluorescence; actives lie on both sides; fluorescence change (max-min) at 10 µM; 1,700 compounds, 9% hits;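 active = fluorescence change differing from the plate's solvent-only control wells at 99.7% confidence in both duplicates, whether higher or lower; inconclusive = differs from solvent controls in only one of two duplicates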
# Target sequence (P08485 whole entry, looked up): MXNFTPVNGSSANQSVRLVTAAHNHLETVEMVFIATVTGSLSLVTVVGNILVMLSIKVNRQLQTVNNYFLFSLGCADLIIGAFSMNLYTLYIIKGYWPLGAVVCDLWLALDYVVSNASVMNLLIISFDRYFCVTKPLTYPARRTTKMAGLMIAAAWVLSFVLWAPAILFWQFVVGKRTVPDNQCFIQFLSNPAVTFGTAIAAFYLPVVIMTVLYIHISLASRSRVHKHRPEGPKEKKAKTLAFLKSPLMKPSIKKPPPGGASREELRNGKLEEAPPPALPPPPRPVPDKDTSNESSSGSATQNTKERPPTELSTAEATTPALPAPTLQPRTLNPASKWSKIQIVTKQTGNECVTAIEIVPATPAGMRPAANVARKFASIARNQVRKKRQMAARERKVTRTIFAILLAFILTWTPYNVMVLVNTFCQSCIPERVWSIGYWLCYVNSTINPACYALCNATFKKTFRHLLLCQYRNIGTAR
# Starred values were filed as active, the others as inactive; u = inconclusive; x = no result shown.
SMILES,M1 antagonist,S1P1 ag pot,RORA act,SF-1 act,S1P3 agonist,M1 agonist,M1 ag confirm,M4 ag counter
CN(C)c1nc(N)nc(Cn2ccnc2)n1,0.13,-12,-21,0,-2,0.79,x,x
CCOC(=O)c1c(-c2cccs2)csc1NC(=O)CCCC(=O)O,0.0075,-11,8,-5,1,0.061,x,x
CCOC(=O)COc1ccc(S(=O)(=O)NCc2ccncc2)cc1,-2.4,28,-19,-3,-1,7.6*,-6.9,u
Cc1ccc2nc(Nc3ccc4[nH]c(=O)[nH]c4c3)c(-n3nc(C)cc3C)nc2c1,0.29,x,59*,5,0,20*,-23*,-53
Cc1ccc(Cn2nnc3c(=O)n(CC(=O)OCc4ccccc4)cnc32)cc1,0.58,-4,-9,3,0,0.38,x,x
Cn1c(=O)n(C)c2cc(NS(=O)(=O)c3ccc4c(c3)CCCC4)ccc21,-1.6,x,-32,-24,0,0.26,x,x
COc1ccc(Nc2ncc3c(n2)CC(c2ccccc2)CC3=O)cc1 (stereo not given),-0.2,-4,5,-26,7,-1.2,x,x
Nn1c(SCC(=O)Nc2ccc(S(=O)(=O)N3CCCC3)cc2)nnc1C(F)(F)F,-0.94,-18,-12,7,0,0.52,x,x
COc1cc(OC)nc(NC(=O)NS(=O)(=O)c2ccc(OC(F)(F)F)cc2)n1,0.056,-3,-16,-13,-1,0.38,x,x
Cc1cc(C(=O)CSc2nnc(-c3ccco3)o2)c(C)n1CC1COc2ccccc2O1 (stereo not given),-0.092,17,6,-27,-1,0.0095,x,x
CCOc1cccc(C(=O)Nc2nc(-c3ccc(S(=O)(=O)N4CCOCC4)cc3)cs2)c1,-0.47,-25,-1,5,-2,3.7*,-26,-24
Cc1c(C(=O)O)oc2ccc(S(=O)(=O)N3CC(C)CC(C)C3)cc12 (stereo not given),-11*,-25,-30,8,-2,11*,-10,u
Cc1cc(OC(=O)c2ccc(S(=O)(=O)N(C)C)cc2)cc(=O)o1,0.61,-4,-4,3,0,-0.078,x,x
C=CCSc1nnc(-c2ccncc2)n1-c1ccc(OCC)cc1,0.62,-14,-6,-5,0,1.7*,-12,-25
COc1ccc2[nH]c(=O)c(CN(Cc3nnnn3Cc3ccc(F)cc3)CC3CCCO3)cc2c1 (stereo not given),-0.15,22,6,8,-1,2.6*,-5.8,-17
COc1ccc(-c2cc(C(F)F)n3ncc(C(=O)NCC4CCCO4)c3n2)cc1 (stereo not given),-0.26,-3,15,-13,0,0.48,x,x
C/C(O)=C(/C#N)c1nc2ccccc2[nH]1,-0.15,-15,-13,3,-1,0.31,x,x
NC(=O)C1CCCNC1 (stereo not given),-0.077,-4,23,-6,0,0.4,x,x
CN1CCN(CCCNC(=O)c2cc3c(-c4ccc(Cl)cc4)nn(C)c3s2)CC1,-0.88,-58,24,9,-4,0.14,x,x
COc1cc(OC)c(Cl)cc1N,0.8,-11,14,1,-1,0.28,x,x
Cc1cc(-c2nc3ccccc3o2)c2ccccc2n1,-0.29,18,-12,-2,0,0.34,x,x
CCOC(=O)c1[nH]c2cc(OC)c(OC)cc2c1NC(=O)C(C)N1CCN(Cc2ccccc2)CC1 (stereo not given),-4.3*,-7,-21,-12,-4,3.8*,u,-31
O=C(c1ccccc1)c1nc[nH]c1C(=O)Nc1ccccc1,0.95,-43,15,-27,0,0.34,x,x
O=C(NCCc1ccccc1)C1CCCN(S(=O)(=O)c2cccc3nsnc23)C1 (stereo not given),0.16,-5,-7,-8,0,-0.76,x,x
COC(=O)c1ccc(OCC2c3cc(OC)c(OC)cc3CCN2C(=O)c2ccco2)cc1 (stereo not given),-2.4*,x,-1,25,x,11*,-15,u
SMILES,M1 antagonist,S1P1 ag pot,RORA act,SF-1 act,S1P3 agonist,M1 agonist,M1 ag confirm,M4 ag counter
CCOCCCn1cnc2c(c1=O)c1nc3ccccc3nc1n2-c1ccc(C)cc1,0.54,13,7,-17,-1,0.68,x,x
Cc1ccccc1Cn1ccc(NC(=O)c2cnn3c(C(F)(F)F)cc(-c4ccco4)nc23)n1,-2.7*,x,2,-20,0,9.2*,u,u
O=C(Cn1cnc2c(nnn2-c2ccc(F)cc2)c1=O)N1CCCc2ccccc21,0.44,-26,29,25,0,-3.2*,16,-41
O=C(NCCC(=O)N1CCNC1=O)OCc1ccccc1,x,4,-24,-2,-2,x,x,x
Cc1cc(N2CCN(S(=O)(=O)c3ccc(Cl)cc3)CC2)c2ccccc2n1,-7.4*,x,x,x,x,5.2*,-10,-16
CCN(CC)CCNCc1ccc(-c2ccc(Cl)cc2)o1,x,-16,4,-6,0,x,x,x
CCOC(=O)C1CCN(C(=O)COc2ccc(Cl)cc2Cl)CC1,-0.14,-13,-19,3,0,-0.075,x,x
Cc1cc2n(n1)C(c1ccccc1Cl)Nc1ccccc1-2 (stereo not given),-0.042,-12,-23,-6,1,2.5*,-16,-28
CC(=O)Nc1c2c3c(cccc3n(C)c1=O)C(=O)c1ccccc1-2,-0.37,-17,-19,-10,-1,9.4*,68*,u
OC1(c2cccc(C(F)(F)F)c2)CCN(c2ncnc3c2[nH]c2ccccc23)CC1,-1.8,15,-24,-22,-5,2.7,x,x
CCOC(=O)c1c(C)oc2c1c(C=NCC1CCCO1)c(O)c1ccccc12 (stereo not given),0.3,1,15,-9,-1,2.9*,-16,6.4
Cc1c(C(=O)NC(C)CN2CCCCC2)oc2ccccc12 (stereo not given),-0.55,-7,-9,8,-1,-0.052,x,x
COC(=O)c1cccc(S(=O)(=O)N2CCC(NC(=O)NC34CC5CC(CC(C5)C3)C4)CC2)c1,-1.7,7,0,3,4,3.8*,u,-58
CC(=O)Nc1nc2n(n1)C(c1ccccc1)C=C(c1ccccc1)N2 (stereo not given),0.27,x,-17,13,-2,20*,132*,97
